# Experimental data from ChEMBL document CHEMBL1143957, “Inhibitory property of the Piper betel phenolics against photosensitization-induced biological damages” (Bioorg Med Chem, 2008).
# Columns and labels:
# [1] = tested on: Liver; experiment: Protection against 30 mins photoirradiation-induced lipid peroxidation damage in rat liver mitochondria assessed as prevention of TBARS formation at 180 uM; assay type: functional
# Summary of the method: (§1)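 Rat liver mitochondria (0.5 mg protein/mL final) with methylene blue (50 µg/mL) and test agent in KH₂PO₄–KOH buffer pH 7.4, held at 37 °C and irradiated 30 min with a 100 W tungsten lamp (32.45 W m⁻²). TBARS were measured after 15 min boiling with TBA/TCA/EDTA/HCl reagent, centrifugation and A532 against a malonaldehyde standard. Unirradiated endogenous TBARS were subtracted. Results are % protection, mean ± SEM, n = 5.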
# [2] = tested on: Liver; experiment: Protection against 30 mins photoirradiation-induced damage in rat liver mitochondria assessed as reduction of lipid hydroperoxide formation at 180 uM; assay type: functional; design: scale not given: the % may be the effect or the level left
# Summary of the method: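 Lipid hydroperoxide read-out: mitochondrial protein (0.5 mg/mL) plus methylene blue (50 µg/mL) with test agent at 180 µM added before a 30 min photo-irradiation. LOOH was quantified as absorbance at 560 nm. Mean ± SEM, n = 5.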
# [3] = tested on: Liver; experiment: Protection against 30 mins photoirradiation-induced lipid peroxidation damage in rat liver mitochondria assessed as prevention of TBARS formation at 60 uM; assay type: functional; summary of the method: as §1
# [4] = tested on: Liver; experiment: Protection against 30 mins photoirradiation-induced lipid peroxidation damage in rat liver mitochondria assessed as prevention of TBARS formation at 30 uM; assay type: functional; summary of the method: as §1
# [5] = tested on: Liver; experiment: Protection against 30 mins photoirradiation-induced lipid peroxidation damage in rat liver mitochondria assessed as prevention of TBARS formation at 2 mM; assay type: functional; summary of the method: as §1
# [6] = tested on: Liver; experiment: Protection against photoirradiation-induced lipid peroxidation damage in rat liver mitochondria at 10 mM; assay type: functional; summary of the method: as §1
# [7] = tested on: Liver; experiment: Protection against photoirradiation-induced lipid peroxidation damage in rat liver mitochondria at 100 mM; assay type: functional; summary of the method: as §1
# [8] = Cytotoxicity against mouse L929 cells assessed as survival at 10 uM after 20 hrs by MTT method relative to control; assay type: cell-based; details: read-out: Survival
# [9] = tested on: L929; experiment: Prevention of 5 mins photoirradiation-induced damage in mouse L929 cells assessed as survival at 10 uM by MTT assay; assay type: functional; details: L929, light or radiation study, read-out: Survival
# [10] = tested on: L929; experiment: Prevention of 15 mins photoirradiation-induced damage in mouse L929 cells assessed as survival at 5 uM by MTT assay; assay type: functional; details: L929, light or radiation study, 0.25 h, read-out: Survival
# [11] = tested on: L929; experiment: Prevention of 5 mins photoirradiation-induced damage in mouse L929 cells assessed as survival at 5 uM by MTT assay; assay type: functional; details: L929, light or radiation study, read-out: Survival
# [12] = Cytotoxicity against mouse L929 cells assessed as survival at 5 uM after 20 hrs by MTT method relative to control; assay type: cell-based; details: read-out: Survival
# [13] = tested on: L929; experiment: Prevention of 10 mins photoirradiation-induced damage in mouse L929 cells assessed as survival at 5 uM by MTT assay; assay type: functional; details: L929, light or radiation study, read-out: Survival
# [14] = tested on: L929; experiment: Prevention of 10 mins photoirradiation-induced damage in mouse L929 cells assessed as survival at 10 uM by MTT assay; assay type: functional; details: L929, light or radiation study, read-out: Survival
# [15] = Cytotoxicity against mouse L929 cells assessed as survival at 20 uM after 20 hrs by MTT method relative to control; assay type: cell-based; details: read-out: Survival
# [16] = tested on: L929; experiment: Prevention of 15 mins photoirradiation-induced damage in mouse L929 cells assessed as survival at 10 uM by MTT assay; assay type: functional; details: L929, light or radiation study, 0.25 h, read-out: Survival
# [17] = tested on: L929; experiment: Prevention of 15 mins photoirradiation-induced damage in mouse L929 cells assessed as survival at 9 uM by MTT assay; assay type: functional; details: L929, light or radiation study, 0.25 h, read-out: Activity
# Summary of the method: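 L929 mouse fibroblasts (RPMI 1640, 10% heat-inactivated FCS, 37 °C, 5% CO₂) were seeded at 2 × 10⁴ cells/well, preincubated with test agent in serum-free RPMI for 2 h, then given methylene blue (9 or 18 µM) in PBS for 2 h. Cells were washed and exposed to a 100 W tungsten lamp at room temperature for 0–15 min, then grown in 10% FCS RPMI for 72 h. Viability was measured by MTT (0.5 mg/mL, 4 h), SDS lysis and A550; n = 5.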
# [18] = tested on: L929; experiment: Prevention of 5 mins photoirradiation-induced damage in mouse L929 cells assessed as survival at 18 uM by MTT assay; assay type: functional; details: L929, light or radiation study, read-out: Survival
# [19] = Cytotoxicity against mouse L929 cells assessed as survival at 9 uM after 20 hrs by MTT method relative to control; assay type: cell-based; details: read-out: Survival
# [20] = Cytotoxicity against mouse L929 cells assessed as survival at 18 uM after 20 hrs by MTT method relative to control; assay type: cell-based; details: read-out: Survival
# [21] = tested on: L929; experiment: Prevention of 15 mins photoirradiation-induced damage in mouse L929 cells assessed as survival at 18 uM by MTT assay; assay type: functional; details: L929, light or radiation study, 0.25 h, read-out: Survival
# [22] = tested on: L929; experiment: Prevention of 10 mins photoirradiation-induced damage in mouse L929 cells assessed as survival at 18 uM by MTT assay; assay type: functional; details: L929, light or radiation study, read-out: Survival
structure (smiles),measurement,setting,value
C=CCc1ccc(OC)c(O)c1,Activity,[1],72%
same,Activity,[2],61.5%
same,Activity,[3],40%
same,Activity,[4],22%
COc1cc(C=O)ccc1O,Activity,[5],34%
N[C@@H](CCC(=O)N[C@@H](CS)C(=O)NCC(=O)O)C(=O)O,Activity,[6],35.6%
O=C1O[C@H]([C@@H](O)CO)C(O)=C1O,Activity,[6],25.7%
OC[C@@H](O)[C@@H](O)[C@H](O)[C@H](O)CO,Activity,[7],20.1%
C=CCc1ccc(O)c(O)c1 [HYDROXYCHAVICOL],"viability at 20 h, 10 µM",[8],96.5%
same,Activity,[1],86%
same,Activity,[2],87%
same,Activity,[3],48%
same,viability at 10 µM,[9],94.2%
same,viability at 5 µM,[10],85.4%
same,viability at 5 µM,[11],89.1%
same,"viability at 20 h, 5 µM",[12],96.2%
same,viability at 5 µM,[13],88.3%
same,viability at 10 µM,[14],92.2%
same,"viability at 20 h, 20 µM",[15],75.7%
same,Activity,[4],32%
same,viability at 10 µM,[16],82.9%
same,viability at 9 µM,[17],6%
CN(C)c1ccc2nc3ccc(N(C)C)cc3[s+]c2c1 [METHYLENE BLUE ANHYDROUS],viability at 18 µM,[18],67.6%
same,"viability at 20 h, 9 µM",[19],102%
same,"viability at 20 h, 18 µM",[20],95.3%
same,viability at 18 µM,[21],48.9%
same,viability at 9 µM,[17],14%
same,viability at 18 µM,[22],64.4%
